Columns and labels:
Rattus norvegicus [1] = experiment: Concentration of compound in rat kidney after intravenous injection of 20 mg/kg benzyl-penicillin after 10 min; assay type: functional, organism-based; parameters: dose 20 mg/kg
Procedure, shortened: (§1)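 Male Sprague-Dawley rats (200-250 g), conscious, received 60 µmol/kg (equimolar to 20 mg/kg benzylpenicillin) by tail-vein injection. Benzylpenicillin K was given in water/ethanol/propylene glycol, and the delivery systems in ethanol:propylene glycol 7:3, at 20 mg/mL. Rats were decapitated at set times (4-6 per point), with trunk blood heparinized and brain, kidney, liver and lung frozen. Benzylpenicillin was measured by disk microbioassay (Bacillus subtilis ATCC 6633) after >5-volume sterile-water dilution or homogenization, against matrix calibration curves; assay limit 0.05 µg/mL.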

Rattus norvegicus [2] = experiment: Concentration of compound in rat blood after intravenous injection of 20 mg/kg benzyl-penicillin after 1 min; assay type: functional, organism-based; parameters: dose 20 mg/kg; procedure, shortened: as §1
Rattus norvegicus [3] = experiment: Concentration of compound in rat liver after intravenous injection of 20 mg/kg benzyl-penicillin after 5 min; assay type: functional, organism-based; parameters: dose 20 mg/kg; procedure, shortened: as §1
Rattus norvegicus [4] = experiment: Concentration of compound in rat liver after intravenous injection of 20 mg/kg benzyl-penicillin after 1 min; assay type: functional, organism-based; parameters: dose 20 mg/kg; procedure, shortened: as §1
Rattus norvegicus [5] = experiment: Concentration of compound in rat kidney after intravenous injection of 20 mg/kg benzyl-penicillin after 1 min; assay type: functional, organism-based; parameters: dose 20 mg/kg; procedure, shortened: as §1
[6] = Half-life for disappearance of compound from rabbit 10% brain homogenate; assay type: ADME, Oryctolagus cuniculus
Procedure, shortened: (§2)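 Freshly collected whole blood, or 10% w/v brain homogenate in pH 7.4 phosphate buffer (ionic strength 0.15), was prewarmed to 37 °C. Compound was spiked from an 8 mM DMSO stock to 40 µM final. Timed samples were quenched in 8% DMSO/acetonitrile, centrifuged, filtered and analyzed by reversed-phase C8 HPLC with UV detection. K came from linear regression of log peak height versus time, with t1/2 derived from it. Values are mean ± SE of three determinations in different animal samples.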

Rattus norvegicus [7] = experiment: Concentration of compound in rat liver after intravenous injection of 20 mg/kg benzyl-penicillin after 40 min; assay type: functional, organism-based; parameters: dose 20 mg/kg; procedure, shortened: as §1
Rattus norvegicus [8] = experiment: Concentration of compound in rat liver after intravenous injection of 20 mg/kg benzyl-penicillin after 3 min; assay type: functional, organism-based; parameters: dose 20 mg/kg; procedure, shortened: as §1
[9] = Half-life for disappearance of compound from rabbit whole blood; assay type: ADME, organism-based, Oryctolagus cuniculus; procedure, shortened: as §2
Oryctolagus cuniculus [10] = species: Oryctolagus cuniculus; experiment: Pseudo first-order rate constant (K) for disappearance of compound from rabbit 10% brain homogenate; assay type: ADME
Procedure, shortened: (§3)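 Freshly collected whole blood (rat trunk blood; rabbit) or 10% w/v brain homogenate made in pH 7.4 phosphate buffer (μ = 0.15), prewarmed to 37 °C. Compound added from 8 mM DMSO stock to a final 40 μM. Timed 0.3 mL samples were quenched in 8% DMSO/acetonitrile, centrifuged, filtered and analysed by reversed-phase C8 HPLC-UV. K came from linear regression of log peak height versus time; n=3 animal samples.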

Rattus norvegicus [11] = experiment: Concentration of compound in rat brain after intravenous injection of 20 mg/kg benzyl-penicillin after 10 min; assay type: functional, organism-based; parameters: dose 20 mg/kg; procedure, shortened: as §1
Rattus norvegicus [12] = experiment: Concentration of compound in rat blood after intravenous injection of 20 mg/kg benzyl-penicillin after 10 min; assay type: functional, organism-based; parameters: dose 20 mg/kg; procedure, shortened: as §1
Rattus norvegicus [13] = experiment: Concentration of compound in rat lung after intravenous injection of 20 mg/kg benzyl-penicillin after 40 min; assay type: functional, organism-based; parameters: dose 20 mg/kg; procedure, shortened: as §1
Rattus norvegicus [14] = experiment: Concentration of compound in rat lung after intravenous injection of 20 mg/kg benzyl-penicillin after 3 min; assay type: functional, organism-based; parameters: dose 20 mg/kg; procedure, shortened: as §1
[15] = Half-life for disappearance of compound from dog whole blood; assay type: ADME, organism-based, Canis lupus familiaris; procedure, shortened: as §2
Rattus norvegicus [16] = experiment: Concentration of compound in rat lung after intravenous injection of 20 mg/kg benzyl-penicillin after 20 min; assay type: functional, organism-based; parameters: dose 20 mg/kg; procedure, shortened: as §1
Rattus norvegicus [17] = experiment: Concentration of compound in rat kidney after intravenous injection of 20 mg/kg benzyl-penicillin after 20 min; assay type: functional, organism-based; parameters: dose 20 mg/kg; procedure, shortened: as §1
Oryctolagus cuniculus [18] = species: Oryctolagus cuniculus; experiment: Pseudo first-order rate constant (K) for disappearance of compound from rabbit whole blood; assay type: ADME, organism-based; procedure, shortened: as §3
Rattus norvegicus [19] = species: Rattus norvegicus; experiment: Pseudo first-order rate constant (K) for disappearance of compound from rat 10% brain homogenate; assay type: ADME; procedure, shortened: as §3
Rattus norvegicus [20] = experiment: Concentration of compound in rat brain after intravenous injection of 20 mg/kg benzyl-penicillin after 1 min; assay type: functional, organism-based; parameters: dose 20 mg/kg; procedure, shortened: as §1
Rattus norvegicus [21] = experiment: Concentration of compound in rat lung after intravenous injection of 20 mg/kg benzyl-penicillin after 5 min; assay type: functional, organism-based; parameters: dose 20 mg/kg; procedure, shortened: as §1
Rattus norvegicus [22] = experiment: Concentration of compound in rat blood after intravenous injection of 20 mg/kg benzyl-penicillin after 3 min; assay type: functional, organism-based; parameters: dose 20 mg/kg; procedure, shortened: as §1
Rattus norvegicus [23] = experiment: Concentration of compound in rat brain after intravenous injection of 20 mg/kg benzyl-penicillin after 20 min; assay type: functional, organism-based; parameters: dose 20 mg/kg; procedure, shortened: as §1
Rattus norvegicus [24] = experiment: Concentration of compound in rat kidney after intravenous injection of 20 mg/kg benzyl-penicillin after 60 min; assay type: functional, organism-based; parameters: dose 20 mg/kg; procedure, shortened: as §1
Rattus norvegicus [25] = species: Rattus norvegicus; experiment: Half-life for disappearance of compound from rat whole blood; Compound was unstable; assay type: ADME, organism-based; details: in vitro; procedure, shortened: as §2
Rattus norvegicus [26] = experiment: Concentration of compound in rat blood after intravenous injection of 20 mg/kg benzyl-penicillin after 60 min; assay type: functional, organism-based; parameters: dose 20 mg/kg; procedure, shortened: as §1
Rattus norvegicus [27] = experiment: Concentration of compound in rat lung after intravenous injection of 20 mg/kg benzyl-penicillin after 60 min; assay type: functional, organism-based; parameters: dose 20 mg/kg; procedure, shortened: as §1
Rattus norvegicus [28] = experiment: Concentration of compound in rat blood after intravenous injection of 20 mg/kg benzyl-penicillin after 20 min; assay type: functional, organism-based; parameters: dose 20 mg/kg; procedure, shortened: as §1
Rattus norvegicus [29] = experiment: Concentration of compound in rat kidney after intravenous injection of 20 mg/kg benzyl-penicillin after 40 min; assay type: functional, organism-based; parameters: dose 20 mg/kg; procedure, shortened: as §1
Rattus norvegicus [30] = species: Rattus norvegicus; experiment: Pseudo first-order rate constant (K) for disappearance of compound from rat whole blood; Compound was unstable; assay type: ADME, organism-based; procedure, shortened: as §3
Canis familiaris = species: Canis familiaris; experiment: Pseudo first-order rate constant (K) for disappearance of compound from dog whole blood; assay type: ADME, organism-based, Canis lupus familiaris; procedure, shortened: as §2
Rattus norvegicus [31] = experiment: Concentration of compound in rat brain after intravenous injection of 20 mg/kg benzyl-penicillin after 5 min; assay type: functional, organism-based; parameters: dose 20 mg/kg; procedure, shortened: as §1
Rattus norvegicus [32] = experiment: Concentration of compound in rat liver after intravenous injection of 20 mg/kg benzyl-penicillin after 20 min; assay type: functional, organism-based; parameters: dose 20 mg/kg; procedure, shortened: as §1
Rattus norvegicus [33] = experiment: Concentration of compound in rat brain after intravenous injection of 20 mg/kg benzyl-penicillin after 60 min; assay type: functional, organism-based; parameters: dose 20 mg/kg; procedure, shortened: as §1
Rattus norvegicus [34] = experiment: Concentration of compound in rat lung after intravenous injection of 20 mg/kg benzyl-penicillin after 1 min; assay type: functional, organism-based; parameters: dose 20 mg/kg; procedure, shortened: as §1
Rattus norvegicus [35] = experiment: Concentration of compound in rat blood after intravenous injection of 20 mg/kg benzyl-penicillin after 40 min; assay type: functional, organism-based; parameters: dose 20 mg/kg; procedure, shortened: as §1
Rattus norvegicus [36] = experiment: Concentration of compound in rat kidney after intravenous injection of 20 mg/kg benzyl-penicillin after 3 min; assay type: functional, organism-based; parameters: dose 20 mg/kg; procedure, shortened: as §1
Rattus norvegicus [37] = experiment: Concentration of compound in rat liver after intravenous injection of 20 mg/kg benzyl-penicillin after 10 min; assay type: functional, organism-based; parameters: dose 20 mg/kg; procedure, shortened: as §1
Rattus norvegicus [38] = experiment: Concentration of compound in rat brain after intravenous injection of 20 mg/kg benzyl-penicillin after 40 min; assay type: functional, organism-based; parameters: dose 20 mg/kg; procedure, shortened: as §1
[39] = Half-life for disappearance of compound from human whole blood; assay type: ADME, organism-based; procedure, shortened: as §2
Rattus norvegicus [40] = experiment: Concentration of compound in rat kidney after intravenous injection of 20 mg/kg benzyl-penicillin after 5 min; assay type: functional, organism-based; parameters: dose 20 mg/kg; procedure, shortened: as §1
[41] = Half-life for disappearance of compound from rat 10% brain homogenate; assay type: ADME; procedure, shortened: as §2
Rattus norvegicus [42] = experiment: Concentration of compound in rat liver after intravenous injection of 20 mg/kg benzyl-penicillin after 60 min; assay type: functional, organism-based; parameters: dose 20 mg/kg; procedure, shortened: as §1
Rattus norvegicus [43] = experiment: Concentration of compound in rat lung after intravenous injection of 20 mg/kg benzyl-penicillin after 10 min; assay type: functional, organism-based; parameters: dose 20 mg/kg; procedure, shortened: as §1
Rattus norvegicus [44] = experiment: Concentration of compound in rat blood after intravenous injection of 20 mg/kg benzyl-penicillin after 5 min; assay type: functional, organism-based; parameters: dose 20 mg/kg; procedure, shortened: as §1
Homo sapiens = species: Homo sapiens; experiment: Pseudo first-order rate constant (K) for disappearance of compound from human whole blood; assay type: ADME, organism-based; procedure, shortened: as §2
Rattus norvegicus [45] = experiment: Concentration of compound in rat brain after intravenous injection of 20 mg/kg benzyl-penicillin after 3 min; assay type: functional, organism-based; parameters: dose 20 mg/kg; procedure, shortened: as §1

CN1C=CCC(C(=O)OCCOC(=O)C2N3C(=O)C(NC(=O)Cc4ccccc4)C3SC2(C)C)=C1 (configuration not stated)
Concentration (Rattus norvegicus [1]): 30.3 µg/mL | Concentration (Rattus norvegicus [2]): 22.7 µg/mL | Concentration (Rattus norvegicus [3]): 12.6 µg/mL | Concentration (Rattus norvegicus [4]): 11.1 µg/mL | Concentration (Rattus norvegicus [5]): 37.9 µg/mL | half-life [6]: 4 min | Concentration (Rattus norvegicus [7]): 1.5 µg/mL | Concentration (Rattus norvegicus [8]): 10.9 µg/mL | half-life [9]: 0.8 min | K (Oryctolagus cuniculus [10]): 0.174 min⁻¹ | Concentration (Rattus norvegicus [11]): 3.9 µg/mL | Concentration (Rattus norvegicus [12]): 5.6 µg/mL | Concentration (Rattus norvegicus [13]): 5 µg/mL | Concentration (Rattus norvegicus [14]): 32.4 µg/mL | half-life [15]: 4.1 min | Concentration (Rattus norvegicus [16]): 7.2 µg/mL | Concentration (Rattus norvegicus [17]): 10.3 µg/mL | K (Oryctolagus cuniculus [18]): 0.903 min⁻¹ | K (Rattus norvegicus [19]): 0.296 min⁻¹ | Concentration (Rattus norvegicus [20]): 8.8 µg/mL | Concentration (Rattus norvegicus [21]): 31.2 µg/mL | Concentration (Rattus norvegicus [22]): 9 µg/mL | Concentration (Rattus norvegicus [23]): 2.4 µg/mL | Concentration (Rattus norvegicus [24]): 2.1 µg/mL | T1/2 (Rattus norvegicus [25]): Unstable | Concentration (Rattus norvegicus [26]): 0.3 µg/mL | Concentration (Rattus norvegicus [27]): 2.8 µg/mL | Concentration (Rattus norvegicus [28]): 1.9 µg/mL | Concentration (Rattus norvegicus [29]): 3.4 µg/mL | K (Rattus norvegicus [30]): Unstable | K (Canis familiaris): 0.168 min⁻¹ | Concentration (Rattus norvegicus [31]): 3.7 µg/mL | Concentration (Rattus norvegicus [32]): 4.7 µg/mL | Concentration (Rattus norvegicus [33]): 0.7 µg/mL | Concentration (Rattus norvegicus [34]): 37.7 µg/mL | Concentration (Rattus norvegicus [35]): 0.7 µg/mL | Concentration (Rattus norvegicus [36]): 56.4 µg/mL | Concentration (Rattus norvegicus [37]): 11.4 µg/mL | Concentration (Rattus norvegicus [38]): 1.1 µg/mL | half-life [39]: 16.2 min | Concentration (Rattus norvegicus [40]): 54.6 µg/mL | half-life [41]: 2.4 min | Concentration (Rattus norvegicus [42]): 0.6 µg/mL | Concentration (Rattus norvegicus [43]): 24.5 µg/mL | Concentration (Rattus norvegicus [44]): 10.7 µg/mL | K (Homo sapiens): 0.043 min⁻¹ | Concentration (Rattus norvegicus [45]): 3.5 µg/mL
